Results: ChEMBL document CHEMBL5335784, “Discovery of a novel 1,3,4-oxadiazol-2-one-based NLRP3 inhibitor as a pharmacological agent to mitigate cardiac and metabolic complications in an experimental model of diet-induced metaflammation” (Eur J Med Chem, 2023)
Calls of active or inactive are those of the source. The rule behind the calls is not given here.

Experiments:
[1] = test system: Rattus norvegicus; assay: Antiinflammatory activity against high fat diet fed-induced metaflammation Wistar rat model assessed as reduction in serum TNF-alpha level at 20 mg/kg/day, ip administered for 4 weeks by ELISA; type: functional, organism-based
Procedure, shortened: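 Male Wistar rats on HFD or SD for 12 weeks received 20 mg/kg/day i.p. (saline, 2% DMSO, 5% Cremophor-EL) or vehicle for the last 28 days. Circulating IL-1β, TNF-α, BNP and Gal-3 quantified by ELISA in blood collected after sacrifice. n=6–7 per group.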

[2] = Effect on developed LVP recovery in high diet fed obese Wistar rat model at 20 mg/kg/day, ip administered for 4 weeks (reference value: 54 +/-6 mmHg); type: toxicity, organism-based; conditions: in vivo, 672 h

SMILES: CCOC(=O)Cn1nc(Cc2ccccc2Cl)oc1=O
- Activity [1]: Active
- Activity [2]: 64 mmHg
